Data reported in PubChem BioAssay.
Records with an inconclusive call do not appear.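 How the source made its calls, unless noted: active means viability at or below 27.92% in each of two runs, the all-compound median minus 4 SD; inconclusive means no clear call, values can overlap the other calls; inactive means the rest.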

What was measured:
[1] = S. cerevisiae growth inhibition in permissive medium (OD615), pilot counter-assay for S. cerevisiae lifespan shortening project, permissive growth control (AID 705;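 active means growth inhibition above 25% in both replicates, a cutoff set 3 SD above the mean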); conditions: OD615, 24 h, at 10 µM, stronger effect = higher value
Summary of the method: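 System – S. cerevisiae with engineered DeaD lifespan system · Buffer or medium – SC raffinose/galactose permissive medium · Schedule – cells pre-grown 4 h, then 24 h compound exposure, 30 °C humidified · Technique – culture turbidity as optical density at 615 nm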

[2] = S. cerevisiae growth inhibition in restrictive medium, OD615, pilot screen, restrictive growth control, yeast lifespan reduction project (AID 706;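 active means growth inhibition above a set limit, 3 SD over mean compound inhibition, in both replicates, cut at about 43% in these data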;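 further: modified DeaD lifespan yeast strain shifted to restrictive glucose medium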); conditions: OD615, 48 h, at 10 µM, stronger effect = higher value
Summary of the method: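 Material: engineered S. cerevisiae DeaD strain / Medium: glucose-based CSMM-D restrictive medium / Compound: single dose of 10 µM compound final, 0.25% DMSO / Timing: 4 h pre-incubation, 48 h exposure at 30 °C / Technique: OD615 absorbance reading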

[3] = doxorubicin toxicity protection in MRP-1 cells – H69AR cells, CellTiter-Glo, duplicate, MRP-1 activator project, pilot screen (AID 807;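 active means viability increase at or above a cutoff of the median across tested compounds plus 3 SD, cut at about 8.5% in these data, passing the limit was not always enough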;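 further: compound pretreatment 18-22 h then 72 h combined with doxorubicin; 0% = doxorubicin alone and 100% = vehicle without doxorubicin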); conditions: H69AR viability with doxorubicin, CellTiter-Glo luminescence; at 10 µM; stronger effect = higher value
[4] = viability of HCT116 without oncogenic beta-catenin – human colon tumor cells, pilot screen (AID 823;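 active means cell viability at or below a set limit in both duplicate runs, the limit being the all-compound median minus 4 SD, cut at about 23% in these data, passing the limit was not always enough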;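 further: 0% = wells killed by 20 µM Hyamine and 100% = untreated DMSO cell wells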); conditions: HCT116 beta-catenin knockout viability, CellTiter-Glo, 60 h; at 10 µM; stronger effect = lower value
[5] = viability of PTEN-null HCT116 cells – cell-based, HCT116 clonal line, CellTiter-Glo, pilot screen (AID 824); conditions: HCT116 PTEN-deleted viability, 60 h, at 10 µM, stronger effect = lower value;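 further: 0% = 20 µM Hyamine control and 100% = vehicle cell control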
[6] = RAM pathway blockade in budding yeast – dse1pr::URA3 reporter, 5-FOA selection, pilot screen (AID 869;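 active means inhibition over a set limit, the all-compound mean plus 3 SD, in both replicate runs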;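 further: 0% = DMSO wells with no growth and 100% = 10 µM 1-NA-PP1 with full growth; RAM network block rescues cells from 5-FOA so hits raise OD615 growth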); conditions: S. cerevisiae dse1pr::URA3 5-FOA growth, OD615, 2 d; at 10 µM; stronger effect = higher value; strain carries analog-sensitive mutant Cbk1 kinase
[7] = RAM signaling pathway blockade in yeast – S. cerevisiae, Pdr1DBD-CYC8 efflux-inhibited sensitized strain, primary screen (AID 1298;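 active means RAM network inhibition above 8.4% in each of two replicates, 3 SD over the compound average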;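 further: 0% = DMSO untreated cells without growth and 100% = 10 µM 1-NA-PP1 full growth; higher means more yeast growth rescued from 5-FOA killing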); conditions: S. cerevisiae cbk1-as DSE1-URA3 strain, 5-FOA growth OD615, 2 d; at 50 µM; stronger effect = higher value

COC(=O)c1c(C)oc2ccc(OC(=O)c3cccs3)cc12
inactive: growth inhibition [1] 4.65% | growth inhibition [2] -15% | viability increase [3] 1.81% | viability [4] 96.3% | viability [5] 99.5% | inhibition [6] 0.81% | RAM network inhibition [7] 0.1%

CC1CCCC(C)N1c1nnc(NC(=O)Cn2c(=O)oc3ccccc32)s1 (configuration not stated)
inactive: growth inhibition [1] -4.67% | growth inhibition [2] 9.9% | viability increase [3] 0.39% | viability [4] 95.1% | viability [5] 99.2% | inhibition [6] 1.85% | RAM network inhibition [7] 3.6%

Cc1ccccc1NC(=O)c1ocnc1C
inactive: growth inhibition [1] -1.01% | growth inhibition [2] -8.43% | viability increase [3] -1.48% | viability [4] 101% | viability [5] 92.3% | inhibition [6] 0.18% | RAM network inhibition [7] 4.25%

CC1=C(C(=O)OCc2ccccc2)C(c2ccc(N3CCOCC3)cc2)NC(=O)N1 (configuration not stated)
inactive: growth inhibition [1] -6.21% | growth inhibition [2] -3.42% | viability increase [3] 0.5% | viability [4] 100% | viability [5] 98.9% | inhibition [6] 0.99% | RAM network inhibition [7] 4.42%

COc1ccc(Cl)cc1N(CC(=O)Nc1ccc2c(c1)OCO2)S(C)(=O)=O
inactive: growth inhibition [1] -15.1% | growth inhibition [2] -11.7% | viability increase [3] -3.17% | viability [4] 92.6% | viability [5] 89.4% | inhibition [6] 0.79% | RAM network inhibition [7] 2.18%

Cc1cc(C)c2c(CC(=O)O)coc2c1
inactive: growth inhibition [1] -5.72% | growth inhibition [2] 10.2% | viability increase [3] 0.24% | viability [4] 93.9% | viability [5] 105% | inhibition [6] 2.03% | RAM network inhibition [7] 0.98%

O=C1C(Cl)=C(N2CCOCC2)C(=O)N1c1ccccc1Cl
inactive: growth inhibition [1] -8.11% | growth inhibition [2] -4.76% | viability increase [3] -2.16% | viability [4] 99.2% | viability [5] 103% | inhibition [6] 0.045% | RAM network inhibition [7] 4.96%

Cc1cccc(CCNC(=O)CN(C)S(=O)(=O)c2ccc3c(c2)c(=O)n(C)c(=O)n3C)c1
inactive: growth inhibition [1] -12.1% | growth inhibition [2] -22.2% | viability increase [3] -0.92% | viability [4] 102% | viability [5] 90.4% | inhibition [6] 1.75% | RAM network inhibition [7] 2.91%

c1ccc(-c2nnn(C34CC5CC(CC(C5)C3)C4)n2)cc1
inactive: growth inhibition [1] -4.34% | growth inhibition [2] -0.125% | viability increase [3] 0.19% | viability [4] 90.8% | viability [5] 84.9% | inhibition [6] 0.215% | RAM network inhibition [7] 5.67%

CCn1c(N)nc2c1c(=O)n(C)c(=O)n2C
inactive: growth inhibition [1] 4.48% | growth inhibition [2] -1.29% | viability increase [3] -1.39% | viability [4] 108% | viability [5] 98.9% | inhibition [6] 0.32% | RAM network inhibition [7] 2.67%

CC(=O)COC(=O)c1cccc(N2C(=O)C3C4C=CC(C4)C3C2=O)c1 (configuration not stated)
inactive: growth inhibition [1] -0.62% | growth inhibition [2] 8.06% | viability increase [3] -1.07% | viability [4] 105% | viability [5] 93.5% | inhibition [6] 1.27% | RAM network inhibition [7] 0.67%

O=C(Cc1ccccc1)Nc1c(C(=O)N2CCOCC2)cnn1-c1ccccc1
inactive: growth inhibition [1] 6.39% | growth inhibition [2] -23.4% | viability increase [3] -1.59% | viability [4] 93.5% | viability [5] 97% | inhibition [6] 1.21% | RAM network inhibition [7] 1.24%

O=C(c1csc2c1CCCC2)n1cccn1
inactive: growth inhibition [1] 13.2% | growth inhibition [2] 15.7% | viability increase [3] -0.86% | viability [4] 98.7% | viability [5] 106% | inhibition [6] 1.69% | RAM network inhibition [7] -0.11%

Cc1cc(C(=O)N2CCN(S(C)(=O)=O)CC2)sc1-c1ccccc1
inactive: growth inhibition [1] -7.32% | growth inhibition [2] 3.48% | viability increase [3] -2.61% | viability [4] 94.9% | viability [5] 94% | inhibition [6] 3.19% | RAM network inhibition [7] 6.22%

Cc1cc(C)n2nc(SCC(=O)Nc3ccc(F)cc3)nc2n1
inactive: growth inhibition [1] -11.7% | growth inhibition [2] -10.9% | viability increase [3] -1.21% | viability [4] 111% | viability [5] 98.5% | inhibition [6] 2.25% | RAM network inhibition [7] -0.94%

CCn1cc(Br)c(C(=O)Nc2ccc(F)c(Cl)c2)n1
inactive: growth inhibition [1] 0.5% | growth inhibition [2] -5.7% | viability increase [3] -3.96% | viability [4] 84.1% | viability [5] 80.6% | inhibition [6] -0.565% | RAM network inhibition [7] -0.16%

COc1ccccc1-n1c(CNC(=O)c2ccco2)nnc1SCC(=O)Nc1nccs1
inactive: growth inhibition [1] -0.655% | growth inhibition [2] -2.6% | viability increase [3] -5.08% | viability [4] 77.4% | viability [5] 66.2% | inhibition [6] 1.09% | RAM network inhibition [7] 1.25%

O=C(Nc1ccncc1)c1cccs1
inactive: growth inhibition [1] -6.22% | growth inhibition [2] 4.99% | viability increase [3] -2.27% | viability [4] 105% | viability [5] 95.2% | inhibition [6] 1.87% | RAM network inhibition [7] 0.93%

Cc1nn2cc(-c3ccccc3)nc2s1
inactive: growth inhibition [1] -5.37% | growth inhibition [2] -7.45% | viability increase [3] -1.05% | viability [4] 93.3% | viability [5] 91.6% | inhibition [6] 0.575% | RAM network inhibition [7] 4.7%

O=C(CSCC(=O)N1CCOCC1)Nc1nc(-c2ccc3c(c2)OCO3)cs1
inactive: growth inhibition [1] -15% | growth inhibition [2] -3.92% | viability increase [3] -3.99% | viability [4] 100% | viability [5] 97.3% | inhibition [6] 0.47% | RAM network inhibition [7] 6.38%

CCOc1ccccc1NC(=O)C1Cc2ccccc2CN1S(C)(=O)=O (configuration not stated)
inactive: growth inhibition [1] -8.32% | growth inhibition [2] -7.46% | viability increase [3] -5.66% | viability [4] 82.9% | viability [5] 80.6% | inhibition [6] 0.37% | RAM network inhibition [7] 3%

COc1ccc(Cn2c(=O)[nH]c3cc(C(=O)NCCCN4CCCC4=O)ccc3c2=O)cc1
inactive: growth inhibition [1] -17.7% | growth inhibition [2] -12.3% | viability increase [3] 0.19% | viability [4] 91.6% | viability [5] 90.4% | inhibition [6] 0.92% | RAM network inhibition [7] 1.36%

COc1ccc(C2(C(F)(F)F)NC(=O)N(C)C(=O)N2C)cc1 (configuration not stated)
inactive: growth inhibition [1] -14.7% | growth inhibition [2] -19.5% | viability increase [3] -0.46% | viability [4] 99% | viability [5] 101% | inhibition [6] 1.11% | RAM network inhibition [7] 2.74%

COc1ccc(Cl)cc1N(CC(=O)N1CCC(C)CC1)S(C)(=O)=O
inactive: growth inhibition [1] 5.7% | growth inhibition [2] 0.85% | viability increase [3] -1.75% | viability [4] 96.6% | viability [5] 92.7% | inhibition [6] 0.155% | RAM network inhibition [7] 1.72%

O=C(CCCOc1ccccc1)Nc1ccc2c(c1)OCCO2
inactive: growth inhibition [1] 1.88% | growth inhibition [2] 7.45% | viability increase [3] -4.17% | viability [4] 102% | viability [5] 102% | inhibition [6] 1.16% | RAM network inhibition [7] 3.58%

O=C(CSc1ncccn1)NCCc1ccccc1
inactive: growth inhibition [1] -4.5% | growth inhibition [2] 2.61% | viability increase [3] -1.26% | viability [4] 96% | viability [5] 97.2% | inhibition [6] 2.3% | RAM network inhibition [7] 2.5%

CC(C)OC(=O)c1nnc(Cc2ccc(Cl)cc2)o1
inactive: growth inhibition [1] -6.46% | growth inhibition [2] 9.87% | viability increase [3] 0.7% | viability [4] 102% | viability [5] 102% | inhibition [6] -0.06% | RAM network inhibition [7] 1.93%

COc1cc(O)c(NC(C)=O)c2nonc12
inactive: growth inhibition [1] -5.37% | growth inhibition [2] 5.21% | viability increase [3] 0% | viability [4] 101% | viability [5] 107% | inhibition [6] -0.845% | RAM network inhibition [7] -1.46%

CC(C)C(C(=O)NC(C)(C)C)N1C(=O)c2ccccc2C1=O (configuration not stated)
inactive: growth inhibition [1] -7.04% | growth inhibition [2] 0.73% | viability increase [3] 0.34% | viability [4] 101% | viability [5] 101% | inhibition [6] -0.63% | RAM network inhibition [7] 12.4%

Cc1nnc(SCC(=O)Nc2ccc3c(c2)OCO3)o1
inactive: growth inhibition [1] -0.465% | growth inhibition [2] -12% | viability increase [3] -5.27% | viability [4] 102% | viability [5] 95.1% | inhibition [6] 1.41% | RAM network inhibition [7] 4.08%

COc1ccccc1N=C(C)C1=C(O)CSC1=O
inactive: growth inhibition [1] -9.17% | growth inhibition [2] -5.92% | viability increase [3] -1.29% | viability [4] 99.6% | viability [5] 93.3% | inhibition [6] -0.17% | RAM network inhibition [7] 6.89%

Cc1ccc(OS(=O)Nc2cccc3nccnc23)cc1 (configuration not stated)
inactive: growth inhibition [1] 1.61% | growth inhibition [2] 13.2% | viability increase [3] -4.19% | viability [4] 56.8% | viability [5] 55% | inhibition [6] 1.72% | RAM network inhibition [7] 2.2%

CCCOC(=O)C1=C(C)NC2=C(C(=O)C(C(=O)OC)C(C)C2)C1c1ccc(N(CC)CC)cc1 (configuration not stated)
inactive: growth inhibition [1] -10.6% | growth inhibition [2] -19.6% | viability increase [3] -3.23% | viability [4] 65.7% | viability [5] 56.8% | inhibition [6] 1.56% | RAM network inhibition [7] 1.46%

CN1CCN(CCNC(=O)c2cc3c(=O)n(C)c4ccccc4c3n2C)CC1
inactive: growth inhibition [1] -12.9% | growth inhibition [2] -20% | viability increase [3] -4.6% | viability [4] 82.3% | viability [5] 81.3% | inhibition [6] 0.755% | RAM network inhibition [7] 1.04%

O=C(CCN1CCN(c2ccccc2)CC1)Nc1ccc2c(c1)OCO2
inactive: growth inhibition [1] -5.71% | growth inhibition [2] 0.05% | viability increase [3] -4.06% | viability [4] 91.7% | viability [5] 92.4% | inhibition [6] 2.58% | RAM network inhibition [7] 1.28%

O=C(Nc1ccc(N2CCOCC2)c(Cl)c1)C1CCCCC1
inactive: growth inhibition [1] 1.5% | growth inhibition [2] 4.29% | viability increase [3] -2.1% | viability [4] 97.6% | viability [5] 94.8% | inhibition [6] 0.18% | RAM network inhibition [7] 3.22%
